LMPTP block: LMPTP phosphatase inhibitors, primary screen, biochemical, fluorescence intensity, uHTS; Low molecular weight phosphotyrosine protein phosphatase (Homo sapiens), P24666; 360,000 tested, 0.22% active; recombinant LMPTP-A, OMFP fluorogenic substrate; inhibition, % at 20 µM;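 active = compounds that cut the enzyme signal by at least half of the control window in the single-dose screen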;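 also: plate controls were DMSO wells with enzyme plus substrate for no effect and substrate without enzyme for full effect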
Target sequence (P24666 whole entry, looked up): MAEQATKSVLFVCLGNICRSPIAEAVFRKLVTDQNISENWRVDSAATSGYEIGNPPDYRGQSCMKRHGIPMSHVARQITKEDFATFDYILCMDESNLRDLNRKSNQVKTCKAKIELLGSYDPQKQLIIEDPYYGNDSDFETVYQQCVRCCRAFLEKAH
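Test system: LMPTP-A phosphatase enzyme. Amount: LMPTP-A at 0.625 nM final in the reaction. Reagent: OMFP substrate, 400 µM final. Times: 50 min at room temperature. Signal: endpoint fluorescence intensity from OMFP dephosphorylation. Read-out basis: % inhibition. Benchmarks: no-enzyme and uninhibited controls.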
Scp-1 inhibitor: Scp-1 phosphatase inhibitors, primary screen, biochemical, colorimetric, uHTS | Carboxy-terminal domain RNA polymerase II polypeptide A small phosphatase 1 (Homo … | Recombinant Scp1, phosphopeptide, malachite green phosphate absorbance | inhibition, % at 20 µM | 340,000 tested, 0.88% active | AID 493091, 2011;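 active = inhibition above about 50% at 20 µM, limit read from the data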;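 also: plate controls were DMSO wells with enzyme for no effect and wells lacking enzyme for full effect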
Target sequence (Q9GZU7 76-261 limits assumed): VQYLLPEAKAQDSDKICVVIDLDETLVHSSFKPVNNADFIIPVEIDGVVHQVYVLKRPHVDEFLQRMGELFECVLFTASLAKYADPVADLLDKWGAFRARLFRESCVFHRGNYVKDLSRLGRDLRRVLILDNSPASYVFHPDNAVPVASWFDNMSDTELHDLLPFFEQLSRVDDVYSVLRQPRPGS
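Material: truncated SCP-1 phosphatase (76-261aa) / Buffer or medium: 50 mM Tris acetate pH 5.5, 0.005% Tween-20, 10 mM MgCl2 / Compound dosing: one concentration, 20 µM, with 1.0% DMSO / Incubation: 45 min room-temperature reaction, 5 min colour, 30 min stabiliser / Detection: colorimetric free-phosphate detection, absorbance 630 nm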
DNMT1 block: human DNMT1 methyltransferase inhibitors, primary screen, biochemical, molecular beacon, fluorescence, HinP1I cleavage, uHTS | inhibition (reported as % activation of signal), % at 10 µM | AID 588458, 2011 | DNA (cytosine-5)-methyltransferase 1 (Homo sapiens), P26358 | 360,000 tested, 0.83% active; in the data active = inhibition above about 50%
STEP block: STEP phosphatase inhibitors, primary screen, biochemical, fluorescence intensity, uHTS | Tyrosine-protein phosphatase non-receptor type 5 (Homo sapiens), P54829 | recombinant STEP, OMFP fluorogenic substrate | inhibition, % at 20 µM | 360,000 tested, 0.25% active | AID 588621, 2011;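 active = inhibition at 20 µM, scaled per plate between control wells, above about 37%, limit read from the data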;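 also: 0% = DMSO with enzyme and substrate and 100% = substrate only without enzyme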
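System: isolated STEP enzyme; schedule: 20 min enzyme reaction at room temperature, protected from light; medium: Bis-Tris buffer pH 6.0, 2.5 mM DTT, 0.005% Tween 20; signal: fluorescence, 480/540 nm; dosing: single compound dose of 20 µM, 1% DMSO final; also added: OMFP substrate, 25 µM final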
SUMO1-SIM PPI: modulators of SUMO1 protein-protein interactions, primary screen, biochemical, uHTS; Small ubiquitin-related modifier 1 (Homo sapiens), P63165; SUMO1 binding to a labelled peptide, TR-FRET, 1 h; inhibition, % at 20 µM; 360,000 tested, 0.33% active; AID 602429, 2012; in the data active = inhibition above about 37%
Target sequence (P63165 whole entry, looked up): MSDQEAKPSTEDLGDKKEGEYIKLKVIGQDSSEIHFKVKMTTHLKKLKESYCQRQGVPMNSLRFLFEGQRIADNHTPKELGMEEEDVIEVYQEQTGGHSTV
STEP conf: STEP phosphatase inhibitor hit confirmation, biochemical, fluorescence intensity, single concentration | shares compounds with STEP block | recombinant STEP, OMFP fluorogenic substrate | inhibition, % at 20 µM | 520 tested, 32% active | AID 623866, 2012; call rule not given here;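 also: 0% = enzyme with substrate plus DMSO and 100% = substrate without enzyme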
Numbers without * were called inactive; · = not tested or not shown. An excerpt weighted towards active compounds, which were near 1.7% of everything screened.

SMILES	LMPTP block	Scp-1 inhibitor	DNMT1 block	STEP block	SUMO1-SIM PPI	STEP conf
COc1ccc(NC(=O)c2cc(=O)c3ccccc3o2)cc1Cl	1	36	18	42*	8	28*
CCc1nnc(NC(=O)c2ccc(OC)c(S(=O)(=O)N3CCCC3)c2)s1	-1	0	3	-1	15	·
O=C(CN1CCOCC1)N1CCOCC1	3	1	1	0	0	·
CC1CN(C(=S)Nc2cccc(Cl)c2Cl)CC(C)O1 (stereo not drawn)	2	-11	4	1	8	·
COc1ccc(/C=N\NC(=O)c2ccccc2F)cc1COc1ccc(F)cc1F	8	-9	-5	3	0	·
COc1ccccc1NS(=O)(=O)c1ccc(NN=C2CCCCC2)c([N+](=O)[O-])c1	2	-6	-11	92*	-21	5
Cc1ccc(OCC(=O)N2c3ccccc3NC(=O)C2(C)C)c([N+](=O)[O-])n1	-2	4	0	-1	7	·
CCOC(=O)C(=N/O)/C(C)=N/NC(=O)C(=O)Nc1cc(Cl)ccc1Cl	0	-7	-6	51*	3	8
CC1(C)Cc2c(sc(NC(=O)/C=C/C(=O)O)c2C#N)CO1	-3	0	2	-1	1	·
CCN1CCN(C(=S)c2ccc(O)cc2)CC1	0	2	0	88*	5	49*
CCOc1cc(C(=O)NCCC(=O)N2CCC3(CC2)NCCc2[nH]cnc23)cc(OCC)c1OCC	-2	-6	0	45*	4	3
CCNC(=O)Nc1ccc(OC)cc1OC	-1	3	4	0	0	·
CCc1ccc(Nc2nc(N)nc(CSc3nc4ccccc4s3)n2)cc1	-2	-11	7	43*	-2	8
Cc1cc2nc(/C=C/c3nc4cc(C)c(C)cc4[nH]3)[nH]c2cc1C	39	-4	27	46*	-1	19
COC(=O)c1c(NC(=O)Cc2ccccc2)sc2c1CC(C)(C)NC2(C)C	-1	0	1	51*	1	20
Nc1c(C(=O)N/N=C/c2ccc([N+](=O)[O-])cc2)cnn1-c1ccccc1	19	17	5	52*	17	24
CN(C)c1ccc(C(=S)N2CCN(Cc3ccccc3)CC2)cc1	1	-7	-1	85*	-1	39*
Cc1ccc(N(CC(=O)N/N=C/c2cccs2)S(C)(=O)=O)cc1	0	-1	-3	121*	-4	-7
CCN(C1=NS(=O)(=O)c2ccccc21)N(CC)S(=O)(=O)c1ccc(C)cc1	1	-8	-5	73*	1	4
CN(C)CCCNc1c2ccccc2nc2ccccc12	44	-4	48	2	-68	·
CC1=C(C(=O)N2CCOCC2)CC(CC(=O)NC2CC2)C(=O)N1Cc1ccc(F)cc1 (stereo not drawn)	-2	·	-2	-4	0	·
COc1ccc(NC(=O)CSc2ncnc3sc(C)cc23)cc1	-1	-4	-1	1	2	·
COc1ccc(Cl)cc1NC(=S)N(CCCN1CCOCC1)Cc1cn(C)c2ccccc12	-4	-2	-9	94*	3	48*
COc1cc(/C=C2/SC(=S)N(CC(=O)O)C2=O)ccc1OCC(=O)Nc1ccc(C)c(C)c1	-1	·	1	91*	11	56*
Cc1ccc(C(=O)Nc2cccc(-c3cnc4ccccc4n3)c2)cc1	-1	-9	9	-1	-3	·
CCOc1cccc(/C=N/NC(=O)C2CCCC2)c1O	0	-7	-1	4	-3	·
CCc1ccc(-c2cc3c(=O)n(CC(=O)NCCCN4CCN(CC)CC4)nc(C)n3n2)cc1	-7	-5	-2	2	-4	·
Cc1cc(C)cc(NC(=S)NC2CC3CCCC(C2)N3C2CC2)c1 (stereo not drawn)	0	0	1	0	0	·

Compound activity (PubChem BioAssay)
